The subject of assay [1] is A-431. Description: Cytotoxicity against human A431 cells after 72 hrs. In kind it is functional, cell-based. Conditions: A-431, 72 h.
Assay [2] relates to NCI-H460. Description: Cytotoxicity against human NCI-H460 cells after 72 hrs. In kind it is functional, cell-based. The conditions noted are these: NCI-H460, 72 h. The essentials:
(§1)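 Compounds were dissolved fresh in DMSO and diluted in culture medium. Cells were exposed for 72 h at 37 °C in medium with 10% heat-inactivated FBS under 5% CO2. IC50 reported ± SD. STO cells were grown in 50/50 DMEM-Ham's F12 with 10% FBS and 2 mM L-Gln.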

Assay [3] can be described thus: Cytotoxicity against human STO cells after 72 hrs. In kind it is functional, cell-based. The essentials:
as §1

A short description of assay [4]: Binding affinity to Hsp90 after 4 hrs by GM-FITC based fluorescence polarization assay. The essentials: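 Commercial Hsp90 at 30 nM was mixed with GM-FITC tracer at 5 nM and serially diluted compound. Buffer: 20 mM HEPES(K) pH 7.3, 50 mM KCl, 5 mM MgCl2, 20 mM Na2MoO4, 0.01% NP40, with fresh 0.1 mg/ml bovine gamma globulin and 2 mM DTT. Shaken 4 h at 4 °C, then FP read in mP. IC50 is the concentration displacing 50% of tracer, from triplicate wells by nonlinear least-squares fit.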
A general note: In fluorescence polarisation assays a small probe gives low polarisation when free and higher when bound to something large.

In assay [5] the test system is NCI-H460. In words: Cytotoxicity against human NCI-H460 cells at >1 uM after 72 hrs. In kind it is functional.

As a reminder, the IC50 is the concentration needed to halve the response being measured. Low readings indicate greater potency in that assay, high ones weaker potency in that assay. The pIC50 is −log10 of the IC50, conventionally taken in molar units.

On to `CC(=O)Oc1cccc2c1C(=O)c1c(-c3ccc(F)cc3)noc1C2=O`, for which the IC50 amounted to 270 nM in assay [1], 78 nM in assay [2], 1050 nM in assay [3] and 1940 nM in assay [4].

As to `COc1cc(O)c(-c2noc3c2C(=O)c2ccccc2C3=O)cc1Cl`, the IC50 in assay [1] is 2980 nM; in assay [2], above 1000 nM; in assay [3], 300 nM; in assay [4], above 100000 nM.

On to `O=C1c2ccccc2C(=O)c2c(-c3ccc4[nH]ccc4c3)noc21`, for which the 50% inhibitory concentration (IC50) in assay [1] was 320 nM; in assay [2], 300 nM; in assay [3] it was 320 nM; in assay [4], above 100000 nM. Also, the pIC50 in assay [4] is 5.71.

Take `CC(=O)Oc1cccc2c1C(=O)c1c(-c3ccncc3)noc1C2=O`: the concentration for half-maximal inhibition (IC50) in assay [1] was 60 nM; in assay [2] it was 150 nM; in assay [3], 150 nM; in assay [4] it was 84 nM. Besides, the negative-log IC50 (pIC50) in assay [4] amounted to 7.08.

On to `O=C1c2ccncc2C(=O)c2c(-c3ccncc3)noc21`, for which the half-inhibitory concentration (IC50) in assay [1] amounted to 8.5 nM; in assay [2], 85 nM; in assay [3], 60 nM; in assay [4], 120 nM. The compound further showed a pIC50 in assay [4] of 6.92.

Consider `O=C1c2ccccc2C(=O)c2c(-c3cc[n+](Cc4cnccn4)cc3)noc21.[Br-]`, for which the IC50 stood at 52 nM in assay [1], 17 nM in assay [2], 220 nM in assay [3] and 680 nM in assay [4]. Moreover, the pIC50 in assay [4] is on record as 6.17.

For `O=C1c2cccc(O)c2C(=O)c2c(-c3ccc(F)cc3)noc21`, the half-maximal inhibitory concentration (IC50) in assay [1] came out at 290 nM; in assay [2], 124 nM; in assay [3], 610 nM; in assay [4], 290 nM. The negative-log IC50 (pIC50) in assay [4] was found to be 6.54.

`COc1cccc2c1C(=O)c1c(-c3ccncc3)noc1C2=O`: the IC50 in assay [1] stood at 330 nM; in assay [2] it was 880 nM; in assay [3], 261 nM; in assay [4] it was 1900 nM. The compound further gave a pIC50 in assay [4] of 5.72.

Consider `O=C1c2ccccc2C(=O)c2c(-c3ccc[n+](Cc4cnccn4)c3)noc21.[Br-]`, for which the half-inhibitory concentration (IC50) in assay [1] was found to be 42 nM; in assay [2], 46 nM; in assay [3] it was 110 nM; in assay [4] it was 510 nM. Besides, the negative-log IC50 (pIC50) in assay [4] came out at 6.29.

With `COc1cccc2c1C(=O)c1c(-c3cc[n+](Cc4ccccc4)cc3)noc1C2=O.[Br-]`, the half-maximal inhibitory concentration (IC50) in assay [1] came out at 168 nM; in assay [2], 180 nM; in assay [3] it was 168 nM; in assay [4], 340 nM. The negative logarithm of the IC50 (pIC50) in assay [4] was found to be 6.47.

For `O=C1c2cccc(O)c2C(=O)c2c(-c3ccncc3)noc21`, the IC50 in assay [1] is 68 nM; in assay [2], 880 nM; in assay [3], 103 nM; in assay [4] it was above 100000 nM.

`O=C1c2ccccc2C(=O)c2c(/C=C/c3ccccc3)noc21`: the IC50 is 320 nM in assay [1], above 1000 nM in assay [2], 120 nM in assay [3] and above 100000 nM in assay [4]. The compound further displayed an Activity in assay [5] of 40%.

Consider `O=C1c2ccccc2C(=O)c2c(-c3ccc[n+](Cc4ccccc4)c3)noc21.[Br-]`, for which the half-inhibitory concentration (IC50) in assay [1] is 20 nM; in assay [2] it was 21 nM; in assay [3] it was 10 nM; in assay [4], 770 nM. In addition, in assay [4], the negative logarithm of the IC50 (pIC50) amounted to 6.11.

Regarding `O=C1c2ccccc2C(=O)c2c(-c3ccncc3)noc21`, the IC50 came out at 56 nM in assay [1], 140 nM in assay [2], 11 nM in assay [3] and 390 nM in assay [4]. The negative logarithm of the IC50 (pIC50) in assay [4] is 6.41.

For `O=C1c2ccccc2C(=O)c2c(-c3ccc(O)cc3)noc21`, the IC50 was 210 nM in assay [1], 510 nM in assay [2], 460 nM in assay [3] and above 100000 nM in assay [4].

Regarding `O=C1c2cccc(O)c2C(=O)c2c(-c3cc[n+](Cc4ccccc4)cc3)noc21.[Br-]`, the concentration for half-maximal inhibition (IC50) in assay [1] came to 21600 nM; in assay [2] it was 880 nM; in assay [3], 21600 nM; in assay [4], 98 nM. Besides, the pIC50 in assay [4] came out at 7.01.

With `O=C1c2ccccc2C(=O)c2c(-c3cc(Cl)c(O)cc3O)noc21`, the IC50 was 23000 nM in assay [1], above 1000 nM in assay [2], 1000 nM in assay [3] and 4200 nM in assay [4]. In assay [4], this compound registered a negative-log IC50 (pIC50) of 5.38.

On to `COc1ccccc1-c1noc2c1C(=O)c1ccccc1C2=O`, for which the IC50 was 130 nM in assay [1], 290 nM in assay [2], 660 nM in assay [3] and 200000 nM in assay [4]. The compound further gave a pIC50 in assay [4] of 3.7.

On to `O=C1c2ccccc2C(=O)c2c(-c3ccccc3)noc21`, for which the IC50 in assay [1] was 120 nM; in assay [2], 120 nM; in assay [3] it was 20 nM; in assay [4], 7850 nM. In assay [4], the negative logarithm of the IC50 (pIC50) is recorded as 5.11.

Consider `COc1ccc(-c2noc3c2C(=O)c2ccccc2C3=O)cc1`, for which the IC50 in assay [1] is 350 nM; in assay [2], 650 nM; in assay [3], 160 nM; in assay [4], 5840 nM.

`Cl.O=C1c2ccccc2C(=O)c2c(-c3ccc(OCCN4CCOCC4)cc3)noc21`: the half-maximal inhibitory concentration (IC50) came out at 440 nM in assay [1], 866 nM in assay [2], 1130 nM in assay [3] and 1200 nM in assay [4]. The compound further had a pIC50 in assay [4] of 5.92.

For the compound `C=CCNC1=C2C[C@@H](C)C[C@H](OC)[C@H](O)[C@@H](C)/C=C(\C)[C@H](OC(N)=O)[C@@H](OC)/C=C\C=C(/C)C(=O)NC(=CC1=O)C2=O` [TANESPIMYCIN], the values for the IC50 in assay [1], in assay [2] and in assay [4] were 69 nM, 10 nM and 1100 nM, respectively.

For the compound `O=C1c2ccccc2C(=O)c2c(-c3ccccn3)noc21`, the IC50 in assay [1] was determined as 340 nM; in assay [2], 1000 nM; in assay [3] it was 20 nM; in assay [4], 1060 nM. In addition, the pIC50 in assay [4] came to 5.97.

Consider `COc1ccc(-c2noc3c2C(=O)c2cnccc2C3=O)cc1`, for which the IC50 in assay [1] worked out at 98 nM; in assay [2], 446 nM; in assay [3] it was 92 nM; in assay [4] it was 1600 nM. This compound yielded a pIC50 in assay [4] of 5.61.

Take `C[n+]1ccc(-c2noc3c2C(=O)c2ccccc2C3=O)cc1.[I-]`: the IC50 in assay [1] stood at 480 nM; in assay [2] it was 330 nM; in assay [3], 1200 nM; in assay [4], 630 nM. The compound further came in with a pIC50 in assay [4] of 6.2.

Consider `CC(=O)Oc1c2ccccc2c(OC(C)=O)c2c(-c3ccc(F)cc3)noc12`, for which the half-maximal inhibitory concentration (IC50) in assay [1] was 690 nM; in assay [2], above 1000 nM; in assay [3], 670 nM; in assay [4], above 100000 nM.

For the compound `O=C1c2ccccc2C(=O)c2c(-c3ccccc3O)noc21`, the IC50 in assay [1] was 3400 nM; in assay [2], above 1000 nM; in assay [3], 3400 nM; in assay [4], 1550 nM. In assay [4], this compound returned a negative-log IC50 (pIC50) of 5.81.

As for `O=C1c2ccncc2C(=O)c2c(-c3ccc(F)cc3)noc21`, the 50% inhibitory concentration (IC50) is 4 nM in assay [1], 183 nM in assay [2], 4 nM in assay [3] and 5600 nM in assay [4]. The negative-log IC50 (pIC50) in assay [4] turned out to be 5.25.

As to `CC(=O)Oc1cccc2c1C(=O)c1c(-c3cc[n+](Cc4ccccc4)cc3)noc1C2=O.[Br-]`, the 50% inhibitory concentration (IC50) in assay [1] was 3960 nM; in assay [2], above 1000 nM; in assay [3], 3960 nM; in assay [4], 31 nM. In addition, the negative logarithm of the IC50 (pIC50) in assay [4] was found to be 7.51. Further, in assay [5], the Activity is 32%.

On to `O=C1c2ccccc2C(=O)c2c(-c3ccc(F)cc3)noc21`, for which the 50% inhibitory concentration (IC50) was 260 nM in assay [1], 350 nM in assay [2], 20 nM in assay [3] and 200000 nM in assay [4]. The pIC50 in assay [4] was found to be 3.7.

Turning to `O=C1c2ccccc2C(=O)c2c(-c3cccnc3)noc21`, the IC50 in assay [1] was found to be 43 nM; in assay [2], 62 nM; in assay [3] it was 40 nM; in assay [4], 540 nM. Further, the pIC50 in assay [4] is listed as 6.27.

As to `COc1ccc(-c2noc3c(OC(C)=O)c4ccccc4c(OC(C)=O)c23)cc1`, the IC50 was 1300 nM in assay [1], above 1000 nM in assay [2], 1000 nM in assay [3] and above 100000 nM in assay [4]. Further, the Activity in assay [5] is 39%.

On to `O=C1c2ccccc2C(=O)c2c(-c3cccc[n+]3Cc3ccccc3)noc21.[Br-]`, for which the IC50 in assay [1] is 2240 nM; in assay [2] it was above 1000 nM; in assay [3] it was 2240 nM; in assay [4] it was 200000 nM. The compound also yielded a pIC50 in assay [4] of 3.7.

As for `COc1cc(OC)c(-c2noc3c2C(=O)c2ccccc2C3=O)cc1Cl`, the half-maximal inhibitory concentration (IC50) is 1400 nM in assay [1], 880 nM in assay [2], 135 nM in assay [3] and above 100000 nM in assay [4].

For the origin of these results see ChEMBL document CHEMBL2034908, “Isoxazolo(aza)naphthoquinones: a new class of cytotoxic Hsp90 inhibitors” (Eur J Med Chem, 2012).
